Source: ChEMBL document CHEMBL4706714 (Bioorg Med Chem, 2021)
Active and inactive are the calls of the source. The rule behind the calls is not given here.

Assays:
[1] = system: IGROV-1; experiment: Antiproliferative activity against human IGROV1 cells assessed as reduction in cell viability after 96 hrs by CellTiter-blue assay; assay type: functional, cell-based; details: IGROV-1, 96 h
[2] = system: KB; experiment: Antiproliferative activity against human KB cells assessed as reduction in cell viability after 96 hrs by CellTiter-blue assay; assay type: functional, cell-based
[3] = Cytotoxicity against Chinese Hamster MTXRII-OuaR2-4 R2 cells assessed as reduction in cell proliferation after 96 hrs by CellTiter-blue assay; assay type: cell-based; details: Cricetulus griseus, R2, 96 h
[4] = system: KB; experiment: Antiproliferative activity against human KB cells assessed as reduction in cell viability after 96 hrs in presence of folic acid by CellTiter-blue assay; assay type: functional, cell-based
How it was run: (§1)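 Cells grown in folate-free RPMI with 10% dialyzed FBS, 2 nM leucovorin, 2 mM L-glutamine; 2500–5000 cells/well, inhibitors 0–1000 nM, with 200 nM folic acid added in parallel wells to block FR uptake.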

[5] = system: KB; experiment: Antiproliferative activity against human KB cells assessed as reduction in cell viability after 96 hrs in presence of thymidine by CellTiter-blue assay; assay type: functional, cell-based
How it was run: (§2)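 KB cells, 4000 cells/well, in folate-free RPMI 1640 with 10% dialyzed FBS and 2 nM leucovorin. A range of drug concentrations was co-incubated with adenosine (60 μM) or thymidine (10 μM) for 96 h at 37 °C. Proliferation was read by CellTiter-blue fluorescence. Data are representative of at least triplicate experiments.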

[6] = molecular target: T1, Bifunctional purine biosynthesis protein ATIC (Homo sapiens, UniProt P31939); experiment: Inhibition of human full length N-terminal His-tagged ATIC expressed in Chinese Hamster MTXRII-OuaR2-4 R2 cells assessed as reduction in THF formation using 10-CHOTHF as substrate by spectrophotometric method
Target sequence in this assay (P31939 whole entry): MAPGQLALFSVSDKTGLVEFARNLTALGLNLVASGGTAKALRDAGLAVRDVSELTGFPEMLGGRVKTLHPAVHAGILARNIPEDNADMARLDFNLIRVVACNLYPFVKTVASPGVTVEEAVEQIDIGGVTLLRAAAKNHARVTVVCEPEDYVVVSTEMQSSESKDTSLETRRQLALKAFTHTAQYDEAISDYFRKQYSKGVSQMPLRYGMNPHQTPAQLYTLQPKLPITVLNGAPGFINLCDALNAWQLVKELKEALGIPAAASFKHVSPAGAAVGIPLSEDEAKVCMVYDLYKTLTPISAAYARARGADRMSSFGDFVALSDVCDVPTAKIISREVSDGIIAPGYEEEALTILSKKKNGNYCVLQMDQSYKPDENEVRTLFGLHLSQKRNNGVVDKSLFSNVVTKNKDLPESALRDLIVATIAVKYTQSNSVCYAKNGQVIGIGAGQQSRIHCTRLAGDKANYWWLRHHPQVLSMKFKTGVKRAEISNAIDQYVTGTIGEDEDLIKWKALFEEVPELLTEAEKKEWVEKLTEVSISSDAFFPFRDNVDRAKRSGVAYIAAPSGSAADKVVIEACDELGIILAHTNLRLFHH

[7] = system: KB; experiment: Antiproliferative activity against human KB cells assessed as reduction in cell viability after 96 hrs in presence of adenosine by CellTiter-blue assay; assay type: functional, cell-based; how it was run: as §2
[8] = system: IGROV-1; experiment: Antiproliferative activity against human IGROV1 cells assessed as reduction in cell viability after 96 hrs in presence of folic acid by CellTiter-blue assay; assay type: functional, cell-based; details: IGROV-1, 96 h; how it was run: as §1
[9] = molecular target: Folate receptor alpha (Homo sapiens) (UniProt P15328); experiment: Displacement of [3H]-folic acid from human FRalpha expressed in Chinese Hamster MTXRII-OuaR2-4 R2 cells after 15 mins by liquid scintillation counting method; assay type: cell-based
How it was run: (§3)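 RT16 (FRα) or D4 (FRβ) CHO transfectants, 1 × 10^6 cells, adhered 24 h; washed at 4 °C with DPBS, pH 3.5 acetate buffer to strip bound folate, then HBS pH 7.4. Incubated 15 min at 0 °C with 50 nM [3H]folic acid plus competitor 0–1 μM; bound label per mg protein (Folin-phenol).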

[10] = molecular target: Folate receptor beta (Homo sapiens) (UniProt P14207); experiment: Displacement of [3H]-folic acid from human FRbeta expressed in Chinese Hamster MTXRII-OuaR2-4 R2 cells after 15 mins by liquid scintillation counting method; assay type: cell-based; how it was run: as §3
[11] = Inhibition of human full length N-terminal His-tagged GARFTase expressed in Chinese Hamster MTXRII-OuaR2-4 R2 cells assessed as reduction in THF formation using 10-CHOTHF as substrate by spectrophotometric method
[12] = system: IGROV-1; experiment: Inhibition of de nova purine biosynthesis in human IGROV1 assessed as decrease in AMP level at 1 uM after 48 hrs by LC-MS/MS analysis; assay type: functional
How it was run: (§4)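 NCI-IGROV1 ovarian cells in folate-free RPMI, 10% FBS, 2 mM L-glutamine, five replicate dishes, adhered 24 h; medium replaced and 1 μM inhibitor or DMSO vehicle added for 48 h. Extracted metabolites measured by reverse-phase LC-MS, negative ion mode, identified by exact mass and retention time against standards; normalized to cell protein; expressed relative to vehicle control.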

[13] = system: IGROV-1; experiment: Inhibition of GARFTase in human IGROV1 assessed as increase in GAR level at 1 uM after 48 hrs by LC-MS/MS analysis; how it was run: as §4
[14] = Inhibition of de nova purine biosynthesis in human IGROV1 assessed as decrease in IMP level at 1 uM after 48 hrs by LC-MS/MS analysis relative to control; assay type: functional; details: IGROV-1; how it was run: as §4
[15] = Inhibition of de nova purine biosynthesis in human IGROV1 assessed as decrease in ADP level at 1 uM after 48 hrs by LC-MS/MS analysis relative to control; assay type: functional; details: IGROV-1; how it was run: as §4
[16] = Inhibition of de nova purine biosynthesis in human IGROV1 assessed as decrease in ATP level at 1 uM after 48 hrs by LC-MS/MS analysis relative to control; assay type: functional; details: IGROV-1; how it was run: as §4
[17] = system: IGROV-1; experiment: Inhibition of GARFTase in human IGROV1 assessed as decrease in fGAR level at 1 uM after 48 hrs by LC-MS/MS analysis relative to control; how it was run: as §4
[18] = molecular target: T1, Bifunctional purine biosynthesis protein ATIC; experiment: Inhibition of AICARFTase in human IGROV1 assessed as decrease in ZMP level at 1 uM after 48 hrs by LC-MS/MS analysis relative to control; details: IGROV-1; how it was run: as §4
Target sequence in this assay (P31939 whole entry, looked up): as the sequence (P31939 whole entry) above

Sequence of Folate receptor alpha (Homo sapiens) (P15328 25-234 limits assumed): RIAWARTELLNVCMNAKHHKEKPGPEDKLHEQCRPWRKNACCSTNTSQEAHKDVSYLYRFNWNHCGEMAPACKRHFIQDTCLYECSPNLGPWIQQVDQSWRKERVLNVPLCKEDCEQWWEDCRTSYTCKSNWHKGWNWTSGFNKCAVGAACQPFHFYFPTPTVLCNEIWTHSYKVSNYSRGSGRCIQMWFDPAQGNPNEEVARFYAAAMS
Sequence of Folate receptor beta (Homo sapiens) (P14207 17-230 limits assumed): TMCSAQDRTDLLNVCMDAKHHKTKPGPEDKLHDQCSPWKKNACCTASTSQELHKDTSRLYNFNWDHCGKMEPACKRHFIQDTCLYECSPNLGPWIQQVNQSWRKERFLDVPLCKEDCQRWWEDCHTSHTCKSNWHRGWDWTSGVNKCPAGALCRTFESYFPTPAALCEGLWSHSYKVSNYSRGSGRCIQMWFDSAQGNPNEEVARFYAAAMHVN

| Compound | IC50 [1] | IC50 [2] | IC50 [3] | IC50 [4] | Activity [5] | Ki [6] | Activity [7] | IC50 [8] | Activity [9] | Activity [10] | Ki [11] | inhibition [12] | fold change (FC) [13] | inhibition at 1 µM [14] | inhibition at 1 µM [15] | inhibition at 1 µM [16] | inhibition [17] | inhibition [18] |
| --- | --- | --- | --- | --- | --- | --- | --- | --- | --- | --- | --- | --- | --- | --- | --- | --- | --- | --- |
| Nc1nc2sc(CCCc3csc(C(=O)N[C@@H](CCC(=O)O)C(=O)O)c3)cc2c(=O)[nH]1 | 86.7 nM | 1.48 nM | > 1000 nM | > 1000 nM | Active | 19800 nM | inactive | > 1000 nM |  |  |  |  |  |  |  |  |  |  |
| Nc1nc2sc(CCCCc3ccc(C(=O)N[C@@H](CCC(=O)O)C(=O)O)o3)cc2c(=O)[nH]1 | > 1000 nM | 7.9 nM | > 1000 nM | > 1000 nM | Active | 24700 nM | inactive | > 1000 nM | 89% | 60% | 10700 nM |  |  |  |  |  |  |  |
| Nc1nc2sc(CCCCc3cc(C(=O)N[C@@H](CCC(=O)O)C(=O)O)cs3)cc2c(=O)[nH]1 | > 1000 nM | 4.74 nM | > 1000 nM | > 1000 nM | Active | 1070 nM | inactive | > 1000 nM |  |  | 150 nM |  |  |  |  |  |  |  |
| Nc1nc2sc(CCCCc3ccc(C(=O)N[C@@H](CCC(=O)O)C(=O)O)cc3)cc2c(=O)[nH]1 |  |  | > 1000 nM | > 1000 nM | Active | 9480 nM | inactive | > 1000 nM |  |  |  |  |  |  |  |  |  |  |
| Nc1nc2[nH]cc(CCCCc3ccc(C(=O)N[C@@H](CCC(=O)O)C(=O)O)cc3)c2c(=O)[nH]1 |  |  |  |  | Active |  | inactive |  |  |  |  |  |  |  |  |  |  |  |
| Nc1nc2[nH]c(CCCc3ccc(C(=O)N[C@@H](CCC(=O)O)C(=O)O)s3)cc2c(=O)[nH]1 |  |  |  |  |  |  |  |  |  |  |  | Active | 150 | 60% | 60% | 75% | 99% | 50% |
| Nc1nc2sc(CCCc3ccc(C(=O)N[C@@H](CCC(=O)O)C(=O)O)s3)cc2c(=O)[nH]1 | 54.1 nM | 1.42 nM | > 1000 nM | > 1000 nM | Active | 14500 nM | inactive | > 1000 nM | 89% | 60% | 8190 nM | Active | 150 | 60% | 60% | 75% | 75% | Active |
| Nc1nc2[nH]cc(CCc3ccc(C(=O)N[C@@H](CCC(=O)O)C(=O)O)cc3)c2c(=O)[nH]1 [PEMETREXED] |  |  |  |  |  |  |  |  |  |  | > 150000 nM |  |  |  |  |  |  |  |
| Nc1nc2sc(CCCc3cc(C(=O)N[C@@H](CCC(=O)O)C(=O)O)cs3)cc2c(=O)[nH]1 | 26 nM | 1.82 nM | > 1000 nM | > 1000 nM | Active | 8370 nM | inactive | > 1000 nM |  |  | 910 nM |  |  |  |  |  |  |  |
| Nc1nc2sc(CCCCc3ccc(C(=O)N[C@@H](CCC(=O)O)C(=O)O)s3)cc2c(=O)[nH]1 | 10.1 nM | 2.1 nM | > 1000 nM | > 1000 nM | Active | 5150 nM | inactive | > 1000 nM | 89% | 60% | 1360 nM | Active | 150 | 60% | 60% | 75% | 50% | Active |
| Nc1nc2sc(CCCCc3csc(C(=O)N[C@@H](CCC(=O)O)C(=O)O)c3)cc2c(=O)[nH]1 | 108 nM | 6.85 nM | > 1000 nM | > 1000 nM | Active | 8030 nM | inactive | > 1000 nM |  |  | > 150000 nM |  |  |  |  |  |  |  |
